{"source": "ChEMBL document CHEMBL1641579", "about": "“Synthesis and biological evaluation of 7-substituted-1-(3-bromophenylamino)isoquinoline-4-carbonitriles as inhibitors of myosin light chain kinase and epidermal growth factor receptor” (Bioorg Med Chem, 2011)", "format_in_all_cases": "functional", "key": {"[1]": {"test": "Growth inhibition of human HCC364 cells assessed as ATP level after 96 hrs by CellTiter-Glo assay", "conditions": "HCC364, 96 h", "how_it_was_run": "(§1)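 NSCLC lines maintained as in earlier work and authenticated by mutational analysis and SNP arrays. Cells were plated in 384-well format and allowed 24 h before compound addition as 10 threefold serial dilutions (DMSO stocks). After 96 h, viability was read as cellular ATP by CellTiter-Glo. GI50 was fitted with an R package.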"}, "NCI-H1755": {"test_system": "NCI-H1755", "test": "Growth inhibition of human NCI-H1755 cells assessed as ATP level after 96 hrs by CellTiter-Glo assay", "conditions": "NCI-H1755, 96 h", "how_it_was_run": "as §1"}, "NCI-H2228": {"test_system": "NCI-H2228", "test": "Growth inhibition of human NCI-H2228 cells assessed as ATP level after 96 hrs by CellTiter-Glo assay", "conditions": "NCI-H2228, 96 h"}, "[2]": {"test": "Growth inhibition of human HCC15 cells assessed as ATP level after 96 hrs by CellTiter-Glo assay", "conditions": "HCC15, 96 h", "how_it_was_run": "as §1"}, "[3]": {"test": "Growth inhibition of human HCC2279 cells assessed as ATP level after 96 hrs by CellTiter-Glo assay", "how_it_was_run": "as §1"}, "NCI-H1395": {"test_system": "NCI-H1395", "test": "Growth inhibition of human NCI-H1395 cells assessed as ATP level after 96 hrs by CellTiter-Glo assay", "conditions": "NCI-H1395, 96 h", "how_it_was_run": "as §1"}, "[4]": {"test": "Growth inhibition of human H441 cells assessed as ATP level after 96 hrs by CellTiter-Glo assay", "conditions": "NCI-H441, 96 h", "how_it_was_run": "as §1"}, "[5]": {"test": "Growth inhibition of human HCC1833 cells assessed as ATP level after 96 hrs by CellTiter-Glo assay", "how_it_was_run": "as §1"}, "[6]": {"test": "Growth inhibition of human NCI-H2110 cells assessed as ATP level after 96 hrs by CellTiter-Glo assay", "conditions": "NCI-H2110, 96 h"}, "NCI-H2347": {"test_system": "NCI-H2347", "test": "Growth inhibition of human NCI-H2347 cells assessed as ATP level after 96 hrs by CellTiter-Glo assay", "conditions": "NCI-H2347, 96 h"}, "[7]": {"test": "Growth inhibition of human COLO699 cells assessed as ATP level after 96 hrs by CellTiter-Glo assay", "conditions": "COLO 699, 96 h", "how_it_was_run": "as §1"}, "[8]": {"test": "Growth inhibition of human NCI-H1944 cells assessed as ATP level after 96 hrs by CellTiter-Glo assay", "conditions": "NCI-H1944, 96 h", "how_it_was_run": "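Human NSCLC cells, maintained as described previously and authenticated by mutational analysis and SNP arrays, were plated and incubated 24 h. Compounds were dissolved in DMSO and added as 10 threefold serial dilutions. Viability was read after 96 h as cellular ATP content by luminescence, and half-maximal inhibitory concentrations were fitted to give GI50.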"}, "[9]": {"test": "Growth inhibition of human NCI-H1568 cells assessed as ATP level after 96 hrs by CellTiter-Glo assay", "conditions": "NCI-H1568, 96 h", "how_it_was_run": "as §1"}, "NCI-H1993": {"test_system": "NCI-H1993", "test": "Growth inhibition of human NCI-H1993 cells assessed as ATP level after 96 hrs by CellTiter-Glo assay", "conditions": "NCI-H1993, 96 h"}, "NCI-H1650": {"test_system": "NCI-H1650", "test": "Growth inhibition of human NCI-H1650 cells assessed as ATP level after 96 hrs by CellTiter-Glo assay", "conditions": "NCI-H1650, 96 h", "how_it_was_run": "as §1"}, "NCI-H661": {"test_system": "NCI-H661", "test": "Growth inhibition of human NCI-H661 cells assessed as ATP level after 96 hrs by CellTiter-Glo assay", "conditions": "NCI-H661, 96 h"}, "[10]": {"test": "Growth inhibition of human HCC95 cells assessed as ATP level after 96 hrs by CellTiter-Glo assay", "conditions": "HCC95, 96 h", "how_it_was_run": "as §1"}, "[11]": {"test": "Growth inhibition of human HCC44 cells assessed as ATP level after 96 hrs by CellTiter-Glo assay", "conditions": "HCC44, 96 h", "how_it_was_run": "as §1"}, "LCLC-97TM1": {"test_system": "LCLC-97TM1", "test": "Growth inhibition of human LCLC97TM1 cells assessed as ATP level after 96 hrs by CellTiter-Glo assay", "conditions": "LCLC-97TM1, 96 h", "how_it_was_run": "as §1"}, "NCI-H522": {"test_system": "NCI-H522", "test": "Growth inhibition of human NCI-H522 cells assessed as ATP level after 96 hrs by CellTiter-Glo assay", "conditions": "NCI-H522, 96 h"}, "[12]": {"test": "Growth inhibition of human HCC78 cells assessed as ATP level after 96 hrs by CellTiter-Glo assay", "conditions": "HCC78, 96 h", "how_it_was_run": "as §1"}, "[13]": {"test": "Growth inhibition of human HCC193 cells assessed as ATP level after 96 hrs by CellTiter-Glo assay", "conditions": "HCC193, 96 h", "how_it_was_run": "as §1"}, "[14]": {"test": "Growth inhibition of human H820 cells assessed as ATP level after 96 hrs by CellTiter-Glo assay", "conditions": "NCI-H820, 96 h", "how_it_was_run": "as §1"}, "NCI-H1666": {"test_system": "NCI-H1666", "test": "Growth inhibition of human NCI-H1666 cells assessed as ATP level after 96 hrs by CellTiter-Glo assay", "conditions": "NCI-H1666, 96 h", "how_it_was_run": "as §1"}, "[15]": {"test": "Growth inhibition of human HCC1171 cells assessed as ATP level after 96 hrs by CellTiter-Glo assay", "conditions": "HCC1171, 96 h", "how_it_was_run": "as §1"}, "[16]": {"test": "Growth inhibition of human HCC366 cells assessed as ATP level after 96 hrs by CellTiter-Glo assay", "conditions": "HCC366, 96 h", "how_it_was_run": "as §1"}, "[17]": {"test": "Growth inhibition of human LouNH91 cells assessed as ATP level after 96 hrs by CellTiter-Glo assay", "conditions": "LOU-NH91, 96 h", "how_it_was_run": "as §1"}, "NCI-H520": {"test_system": "NCI-H520", "test": "Growth inhibition of human NCI-H520 cells assessed as ATP level after 96 hrs by CellTiter-Glo assay", "conditions": "NCI-H520, 96 h"}, "[18]": {"test": "Growth inhibition of human NCI-H3122 cells assessed as ATP level after 96 hrs by CellTiter-Glo assay", "conditions": "NCI-H3122, 96 h"}, "NCI-H1563": {"test_system": "NCI-H1563", "test": "Growth inhibition of human NCI-H1563 cells assessed as ATP level after 96 hrs by CellTiter-Glo assay", "conditions": "NCI-H1563, 96 h", "how_it_was_run": "as §1"}, "NCI-H1734": {"test_system": "NCI-H1734", "test": "Growth inhibition of human NCI-H1734 cells assessed as ATP level after 96 hrs by CellTiter-Glo assay", "conditions": "NCI-H1734, 96 h", "how_it_was_run": "as §1"}, "NCI-H2122": {"test_system": "NCI-H2122", "test": "Growth inhibition of human NCI-H2122 cells assessed as ATP level after 96 hrs by CellTiter-Glo assay", "conditions": "NCI-H2122, 96 h"}, "EKVX": {"test_system": "EKVX", "test": "Growth inhibition of human EKVX cells assessed as ATP level after 96 hrs by CellTiter-Glo assay", "how_it_was_run": "as §1"}, "[19]": {"test": "Growth inhibition of human NCI-H1781 cells assessed as ATP level after 96 hrs by CellTiter-Glo assay", "conditions": "NCI-H1781, 96 h", "how_it_was_run": "as §1"}, "[20]": {"test": "Growth inhibition of human NCI-H2172 cells assessed as ATP level after 96 hrs by CellTiter-Glo assay", "conditions": "NCI-H2172, 96 h"}, "[21]": {"test": "Growth inhibition of human HCC2429 cells assessed as ATP level after 96 hrs by CellTiter-Glo assay", "conditions": "HCC2429, 96 h", "how_it_was_run": "as §1"}, "Calu-1": {"test_system": "Calu-1", "test": "Growth inhibition of human Calu1 cells assessed as ATP level after 96 hrs by CellTiter-Glo assay", "conditions": "Calu-1, 96 h", "how_it_was_run": "as §1"}}, "data": [{"smiles": "CN(C)C/C=C/C(=O)Nc1ccc2c(C#N)cnc(Nc3cccc(Br)c3)c2c1", "values": [{"measurement": "GI50", "setting": "[1]", "value": 21.9, "unit": "µM"}, {"measurement": "GI50", "setting": "NCI-H1755", "value": 9.89, "unit": "µM"}, {"measurement": "GI50", "setting": "NCI-H2228", "value": 21.9, "unit": "µM"}, {"measurement": "GI50", "setting": "[2]", "value": 19.3, "unit": "µM"}, {"measurement": "GI50", "setting": "[3]", "value": 10.6, "unit": "µM"}, {"measurement": "GI50", "setting": "NCI-H1395", "value": 31.3, "unit": "µM"}, {"measurement": "GI50", "setting": "[4]", "value": 19.1, "unit": "µM"}, {"measurement": "GI50", "setting": "[5]", "value": 16.8, "unit": "µM"}, {"measurement": "GI50", "setting": "[6]", "value": 13.2, "unit": "µM"}, {"measurement": "GI50", "setting": "NCI-H2347", "value": 22.9, "unit": "µM"}, {"measurement": "GI50", "setting": "[7]", "value": 15.3, "unit": "µM"}, {"measurement": "GI50", "setting": "[8]", "value": 33.9, "unit": "µM"}, {"measurement": "GI50", "setting": "[9]", "value": 30.9, "unit": "µM"}, {"measurement": "GI50", "setting": "NCI-H1993", "value": 12.9, "unit": "µM"}, {"measurement": "GI50", "setting": "NCI-H1650", "value": 15.7, "unit": "µM"}, {"measurement": "GI50", "setting": "NCI-H661", "value": 14, "unit": "µM"}, {"measurement": "GI50", "setting": "[10]", "value": 13.3, "unit": "µM"}, {"measurement": "GI50", "setting": "[11]", "value": 23.7, "unit": "µM"}, {"measurement": "GI50", "setting": "LCLC-97TM1", "value": 19.5, "unit": "µM"}, {"measurement": "GI50", "setting": "NCI-H522", "value": 17.2, "unit": "µM"}, {"measurement": "GI50", "setting": "[12]", "value": 19.7, "unit": "µM"}, {"measurement": "GI50", "setting": "[13]", "value": 15.3, "unit": "µM"}, {"measurement": "GI50", "setting": "[14]", "value": 12.9, "unit": "µM"}, {"measurement": "GI50", "setting": "NCI-H1666", "value": 28.8, "unit": "µM"}, {"measurement": "GI50", "setting": "[15]", "value": 17.4, "unit": "µM"}, {"measurement": "GI50", "setting": "[16]", "value": 16.6, "unit": "µM"}, {"measurement": "GI50", "setting": "[17]", "value": 15.7, "unit": "µM"}, {"measurement": "GI50", "setting": "NCI-H520", "value": 16, "unit": "µM"}, {"measurement": "GI50", "setting": "[18]", "value": 16.6, "unit": "µM"}, {"measurement": "GI50", "setting": "NCI-H1563", "value": 30.9, "unit": "µM"}, {"measurement": "GI50", "setting": "NCI-H1734", "value": 24.3, "unit": "µM"}, {"measurement": "GI50", "setting": "NCI-H2122", "value": 18.8, "unit": "µM"}, {"measurement": "GI50", "setting": "EKVX", "value": 14.5, "unit": "µM"}, {"measurement": "GI50", "setting": "[19]", "value": 10.1, "unit": "µM"}, {"measurement": "GI50", "setting": "[20]", "value": 17.4, "unit": "µM"}, {"measurement": "GI50", "setting": "[21]", "value": 19.5, "unit": "µM"}, {"measurement": "GI50", "setting": "Calu-1", "value": 19.7, "unit": "µM"}]}]}
